Series [1] in a line: folding enthalpy; higher = less favourable; fluorescence melt of hairpins on a sequencing array, two-state fit. As to conditions: sodium 0.088 M. In short, it runs like this:
(§1)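 Two-state fits, bootstrapped, provided melting temperature and folding enthalpy from Cy3 fluorescence normalised to pre-quench Cy3 and to control constructs. Library hairpins with annealed Cy3 and quencher oligos were imaged on a sequenced MiSeq flow cell in 50 mM Na-HEPES pH 8.0, 25 mM NaCl, at 2.5 °C intervals up to 60 °C. Four replicates were combined with inverse-variance weighting. A 9.35 °C upward shift was applied to fitted temperatures to match UV melts.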

The nature of series [2]: melting temperature; fluorescence melt of hairpins on a sequencing array, two-state fit, raised by 9.35 °C to match UV melts. The note with it: sodium 0.088 M. In short, it runs like this: as §1

Regarding GGGGTGCCGAAAGGCCCC (((..(((....)))))), in series [1], the folding enthalpy was -14.6 kcal/mol. Further, the Tm in series [2] worked out at 65 °C.

For the sequence CGACCGGAAACGGGTCG ((((((....))).))), the folding enthalpy in series [1] was -32.4 kcal/mol. For the same sequence, the Tm in series [2] amounted to 56.9 °C.

As to GATCGGACGACCGATC ((((((....)))))), the folding enthalpy in series [1] was -35.1 kcal/mol. Further, the Tm in series [2] turned out to be 57.3 °C.

Regarding GATCTCCTAAGAGATC ((((((....)))))), the folding enthalpy in series [1] is -42.6 kcal/mol. Also, in series [2], the Tm was 53.6 °C.

GATCAGCGAAAGCTCATC (((.(((....))).))): the folding enthalpy in series [1] is -13 kcal/mol. Also, the Tm in series [2] came to 29.8 °C.

AGGTGGAAACACCT (((((....))))): in series [1], the folding enthalpy is -19.2 kcal/mol. Also, the Tm in series [2] was found to be 52.6 °C.

As for GCTAGGCGAAAGCCGTGC ((..(((....)))..)), in series [1], the folding enthalpy is -13.9 kcal/mol. Also, in series [2], the Tm was 57.7 °C.

Consider CGCGGACTAATCCGCG ((((((....)))))), for which the folding enthalpy in series [1] was -38.3 kcal/mol. The Tm in series [2] was 65.9 °C.

Take GCCACCGAAAGGTCAGGC ((((((....)))..))): the folding enthalpy in series [1] was -23.1 kcal/mol. Moreover, the Tm in series [2] came to 48.4 °C.

GAAAAAGGAAACTTTTTC (((((((....))))))): the folding enthalpy in series [1] was -39.7 kcal/mol. In addition, the Tm in series [2] came out at 46 °C.

Consider GAGTACGAAAGTACTC ((((((....)))))), for which the folding enthalpy in series [1] was -35.7 kcal/mol. Also, the Tm in series [2] came to 64.8 °C.

For the sequence GATCAAACAATTGATC ((((((....)))))), in series [1], the folding enthalpy was -22.6 kcal/mol. The Tm in series [2] was found to be 37.1 °C.

On to GGTCAAGCGAAAGCTACC (((..(((....)))))), for which the folding enthalpy in series [1] was -17.8 kcal/mol. For the same sequence, the Tm in series [2] was determined as 34.8 °C.

In the case of GGGCGCCCGAAAGGGCCC (((..(((....)))))), the folding enthalpy in series [1] was -11.5 kcal/mol. Besides, the Tm in series [2] turned out to be 59.5 °C.

For GCCTTCGAAAGAATGGGC ((((((....)))..))), in series [1], the folding enthalpy is -28.1 kcal/mol. Moreover, the Tm in series [2] was found to be 42.5 °C.

Consider GGCATCGGAAACAATGCC (((((.(....).))))), for which the folding enthalpy in series [1] was -30.4 kcal/mol. The Tm in series [2] came to 46.7 °C.

Consider GACATCCGAAAGGACGTC (((.(((....))).))), for which the folding enthalpy in series [1] is -37 kcal/mol. For the same sequence, the Tm in series [2] stood at 49 °C.

For GATCCTACTTAGGATC ((((((....)))))), the folding enthalpy in series [1] is -37.3 kcal/mol. In series [2], the Tm is 53.2 °C.

As to GATCAGAGGGCTGATC ((((((....)))))), the folding enthalpy in series [1] is -39.2 kcal/mol. The Tm in series [2] turned out to be 47.7 °C.

Consider GTTTGCGAAAGCAGTAAC ((((((....)))..))), for which, in series [1], the folding enthalpy was -12.9 kcal/mol. Further, the Tm in series [2] was found to be 30.6 °C.

With GAACGAGAAATCGTTC ((((((....)))))), the folding enthalpy in series [1] was -31.3 kcal/mol. Besides, in series [2], the Tm is 54.5 °C.

Take GGAACGGGAAACCGTTTC (.(((((....))))).): the folding enthalpy in series [1] was -24.5 kcal/mol. Further, the Tm in series [2] was 49.7 °C.

For GAATACGGAAACGTATTC (((((((....))))))), the folding enthalpy in series [1] was -36.5 kcal/mol. Besides, the Tm in series [2] was found to be 55.7 °C.

With GCAACGACGAAAGTCTGC (((..(((....)))))), the folding enthalpy in series [1] was -16.6 kcal/mol. Further, in series [2], the Tm stood at 40.5 °C.

Consider GCAACCGAAAGGTGGTGC ((((((....)))..))), for which the folding enthalpy in series [1] is -20.8 kcal/mol. Also, in series [2], the Tm turned out to be 48.6 °C.

With GCTAAGCGAAAGCGTAGC ((((.((....)).)))), in series [1], the folding enthalpy was -20.3 kcal/mol. Besides, the Tm in series [2] was 61.5 °C.

Consider GCGCCCGCGAAAGCGCGC (((..(((....)))))), for which the folding enthalpy in series [1] is -16.2 kcal/mol. Besides, the Tm in series [2] was determined as 58.5 °C.

For the sequence GTTGGGGGAAACCCTGAC ((..(((....)))..)), the folding enthalpy in series [1] is -23.8 kcal/mol. The Tm in series [2] is 35.6 °C.

As for GCATGTGGAAACGCATGC (((((.(....).))))), the folding enthalpy in series [1] was -44.7 kcal/mol. Further, the Tm in series [2] was found to be 55.9 °C.

For GTCTGGGGAAACTCAGAC (((((.(....).))))), in series [1], the folding enthalpy was -43.7 kcal/mol. In addition, in series [2], the Tm is 49.1 °C.

These data come from the array DNA melting data of Ke et al. (doi:10.1101/2024.01.08.574731).
